In ChEMBL document CHEMBL1143847, “Competitive inhibitors of the CphA metallo-beta-lactamase from Aeromonas hydrophila” (Antimicrob Agents Chemother, 2007) one finds Ki data, which are given here for 4 compounds.

The target of assay [1] is T1, Beta-lactamase (Aeromonas hydrophila, UniProt Q44079). As to the kind of experiment: Inhibition of Aeromonas hydrophila beta lactamase CphA by competitive inhibition assay.
For assay [2], the target named is T1, Beta-lactamase. As to the kind of experiment: Inhibition of Aeromonas hydrophila beta lactamase CphA at pH 7.0.
In assay [3] the target is T1, Beta-lactamase. Description: Inhibition of Aeromonas hydrophila beta lactamase CphA at pH 9.0.
The target in assay [4] is T1, Beta-lactamase. Description: Inhibition of Aeromonas hydrophila beta lactamase CphA at pH 8.0.
The nature of assay [5]: Inhibition of Aeromonas hydrophila beta lactamase CphA N116H-N220G mutant by competitive inhibition assay. In short, it runs like this:
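Purified double-mutant enzyme (0.03–0.7 nM) in 20 mM HEPES pH 7.0 with 20 μg/ml BSA. Imipenem was varied 20–200 μM at three inhibitor concentrations and without inhibitor, with no preincubation, at 30°C. Initial rates were Hanes-linearized to give the competitive Ki. The dizinc form was run separately with cefotaxime in 20 mM cacodylate pH 6.5, BSA, 100 μM ZnCl2.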

Assay [6] has as its target T1, Beta-lactamase. Description: Inhibition of Aeromonas hydrophila beta lactamase CphA at pH 10.0.

T1 sequence (Q44079 whole entry): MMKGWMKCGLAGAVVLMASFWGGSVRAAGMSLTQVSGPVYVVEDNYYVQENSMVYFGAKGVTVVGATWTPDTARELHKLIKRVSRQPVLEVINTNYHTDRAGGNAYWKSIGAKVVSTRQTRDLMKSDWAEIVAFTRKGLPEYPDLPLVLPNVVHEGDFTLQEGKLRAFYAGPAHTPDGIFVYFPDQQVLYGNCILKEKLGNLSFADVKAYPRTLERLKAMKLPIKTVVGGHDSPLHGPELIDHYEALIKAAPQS

Take `O=C(O)c1ccncc1C(=O)O`: in assay [1], the Ki – broadly, a dissociation constant, usually derived from enzyme kinetics or from competition with a known ligand – amounted to 1100 µM.

Consider `O=C(O)c1ccccn1` [2-PICOLINIC ACID], for which the Ki in assay [2] is 46 µM; in assay [3] it was 440 µM; in assay [4], 76 µM; in assay [1], 5.7 µM; in assay [5], 13 µM; in assay [6], 1100 µM.

For the compound `O=C(O)c1ccc(C(=O)O)nc1` [PYRIDINE-2,5-DICARBOXYLIC ACID], the Ki in assay [1] worked out at 420 µM.

As to `O=C(O)c1cccnc1C(=O)O` [QUINOLINIC ACID], the affinity in assay [1] corresponds to a Ki of 200 µM.
